Data from publication PMC9008867 (Therapeutic Advances in Medical Oncology, 2022).
Several values for one entry are separate records, joined by “and”; a condition that tells them apart may be missing. Equal values may be shown once. Read-outs that look alike come from different tables or passages of the source.

What was measured:
[1] = test system: Asian patients with advanced or metastatic malignancies; assay: Adverse events; assay type: in vivo, human; settings: Schedule 3; patients n (%)
Method in brief: (§1)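 Test compound given orally by schedule. Schedule 1: Mon/Thu, 28-day cycle. Schedule 2: Mondays weekly, 28-day cycle. Schedule 3: Mon/Wed for 2 of 3 weeks, 21-day cycle. Schedule 4: Mon/Wed/Fri, 28-day cycle. All patients received anorexia/nausea prophylaxis. AEs were recorded up to 30 days after the last dose and graded every 2 weeks for cycles 1–2, then every 4 weeks.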

[2] = test system: XPO1; assay: XPO1 mRNA expression in PBMCs/leukocytes by qRT-PCR pre and post dose; assay type: in vivo, human; settings: 40 and 50 mg/m^2, 10 patients assessed
[3] = Plasma selinexor pharmacokinetics; assay type: in vivo, human
[4] = test system: metastatic triple-negative breast cancer; settings: 10 heavily pretreated patients; cited from earlier work
[5] = test system: Asian patients with advanced or metastatic malignancies; assay: Adverse events; assay type: in vivo, human; settings: Schedule 1; patients n (%)
Method in brief: as §1

[6] = test system: advanced or metastatic malignancies; assay: Antitumour response; assay type: in vivo, human
Method in brief: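 Solid tumours were imaged by CT or MRI and scored by RECIST 1.1. NHL was scored by IWG criteria; CTCL by consensus criteria with mSWAT skin scoring plus nodes, blood and viscera. Response was documented at least once at 8 weeks, then every two cycles. Evaluable patients had ≥1 dose and ≥1 postbaseline scan. Expansion dosing: flat 60 mg on days 1, 4, 8, 11 of 21-day cycles.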

[7] = test system: metastatic castration-resistant prostate cancer; settings: eight patients with measurable disease at baseline; cited from earlier work
[8] = test system: Asian patients with advanced or metastatic malignancies; assay: Phase 1a 3 + 3 dose escalation: DLT, MTD, RP2D, tolerability, deaths; assay type: in vivo, human
Method in brief: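 Modified 3+3 design: ≥3 patients per cohort, expanded to six after one DLT; DLTs were assessed in cycle 1. DLT was possibly drug-related grade ≥3 nonhaematological toxicity (not reversible asymptomatic electrolyte changes or hair loss). Haematological DLT: grade 4 neutropenia ≥7 days, febrile neutropenia, or grade ≥3 thrombocytopenia with bleeding. 2/6 DLTs set the MTD; RP2D was the next lower level. Deaths were counted within 30 days of last dose.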

[9] = cited from earlier work
[10] = test system: relapsed or refractory diffuse large B cell lymphoma; settings: relapsed or refractory DLBCL; cited from earlier work
[11] = all dose levels, 74 evaluable patients
[12] = phase 1b expansion cohort, 35 evaluable patients
[13] = Schedule 2, 70 mg/m^2 once a week, six patients
[14] = Schedule 3, 50 mg/m^2, subsequent four patients
[15] = Caucasian patients, 39 mg/m^2, n = 9

## O=C(/C=C\n1cnc(-c2cc(C(F)(F)F)cc(C(F)(F)F)c2)n1)NNc1cnccn1 [selinexor]
[1]
  Abdominal discomfort, Any grade: 3 (20) %
  Abdominal discomfort, G1/G2: 3 (20) %
  Anaemia, Any grade: 3 (20) %
  Anorexia, Any grade: 11 (73.33) %
  Conjunctivitis, Any grade: 1 (6.66) %
  Constipation, Any grade: 1 (6.66) %
  Dehydration, Any grade: 2 (13.33) %
  Diarrhoea, Any grade: 5 (33.33) %
  Dry skin, Any grade: 1 (6.66) %
  Dysgeusia, Any grade: 2 (13.33) %
  Edema, Any grade: 1 (6.66) %
  Fatigue, Any grade: 13 (86.66) %
  Giddiness, Any grade: 2 (13.33) %
  Hypocalcaemia, Any grade: 1 (6.66) %
  Hypokalaemia, Any grade: 4 (26.66) %
  Hypomagnesemia, Any grade: 6 (40) %
  Hyponatremia, Any grade: 13 (86.66) %
  Hypophosphatemia, Any grade: 6 (40) %
  Increased flatulence, Any grade: 1 (6.66) %
  Increased flatulence, G1/G2: 1 (6.66) %
  Lethargy, Any grade: 1 (6.66) %
  Nausea, Any grade: 4 (26.66) %
  Thrombocytopenia, Any grade: 4 (26.66) %
  Vomiting, Any grade: 5 (33.33) %
  Weight loss, Any grade: 4 (26.66) %
[2]; 4 h post dose
  patients with at least twofold induction of XPO1 mRNA: nine
[2]; 8 h post dose
  patients with greater than twofold mRNA increases in XPO1: all 10 patients
[3]; among 40, 50 and 60 mg/m^2 doses
  AUC0-8 dose proportionality: dose-proportional
[3]; cycle 1 day 15 or cycle 2 day 8/day 15
  predose concentrations after multiple doses: either 0 or close to 0
[3]; human, plasma, oral, 40 mg/m2
  AUC(0-t): 5340 ± 1540 ng·h/mL
  Cmax: 567 ± 159 ng/mL
[3]; human, plasma, po, 60 mg/m2
  Tmax: 1 to 4 h
[3]; oral, 40-60 mg/m^2
  mean T1/2: ~ 6 h
[4]
  objective responses: did not result in any objective responses
[5]
  Anaemia, Any grade: 1 (16.6) %
  Anorexia, Any grade: 4 (66.6) %
  Dehydration, Any grade: 1 (16.6) %
  Diarrhoea, Any grade: 2 (33.3) %
  Fatigue, Any grade: 6 (100) %
  Hypokalaemia, Any grade: 2 (33.3) %
  Hypomagnesemia, Any grade: 1 (16.6) %
  Hyponatremia, Any grade: 6 (100) %
  Nausea, Any grade: 1 (16.6) %
  Thrombocytopenia, Any grade: 2 (33.3) %
  Vomiting, Any grade: 1 (16.6) %
  Weight loss, Any grade: 1 (16.6) %
[6]; [11]
  patients with prolonged stable disease of more than 12 weeks: 10
  prolonged stable disease of more than 12 weeks: 13.5% and 13%
[6]; all dose levels, 74 evaluable, two DLBCL, one Hodgkin's lymphoma, one thymoma
  patients with confirmed partial response: four
[6]; [12]
  at least stable disease or better as best response: 37.1%
  patients with at least stable disease or better as best response: 13
[6]; phase 1b expansion cohort, all colorectal cancer
  patients with prolonged stable disease of more than 12 weeks: four
[6]; whole study
  objective response (confirmed complete and partial response rate): 8%
[7]
  patients achieving partial response: 25%
  patients achieving stable disease as best radiographic response: 50%
[8]; 40 mg/m^2 given 2 out of 3 weeks, Asian patient cohort
  tolerability: most tolerable
[8]; Schedule 1, 40 mg/m^2 twice-a-week continuous, six patients
  DLTs: no DLTs were observed
[8]; Schedule 2, 50 mg/m^2 once a week, three patients
  patients with DLTs: none of the three patients
[8]; Schedule 2, 60 mg/m^2 once a week, three patients
  DLTs: did not show any DLTs
[8]; Schedule 2, 70 mg/m^2 once a week, additional four patients
  patients with grade 3 fatigue that persisted for more than 5 days: one patient
[8]; [13]
  patients with grade 3 thrombocytopenia: one patient
  patients with grade 3 vomiting: one patient
[8]; Schedule 3, 40 mg/m^2 twice a week 2 out of 3 weeks
  patients developing DLTs: 0/3
[8]; Schedule 3, 50 mg/m^2, first six patients
  patients with G3 fatigue: one out of six patients
[8]; [14]
  patients with G3 dehydration from loss of appetite: One out of the subsequent four patients
  patients with G3 hyponatremia: one other patient
[8]; Schedule 4, 16 mg/m^2 three times a week continuous
  patients with G3 diarrhoea and G3 syncope: two out of five patients
[8]; Schedule 4, 20 mg/m^2 three times a week continuous
  patients developing DLTs (G3 fatigue and G3 septicaemia): two out of six patients
[8]; Schedule 4, three-times-a-week continuous dosing
  tolerability of schedule: deemed intolerable
[8]; phase 1a cohort, none related to the study drug
  deaths within 30 days of the last study drug administration: eight
[8]; twice a week with a 1-week drug holiday every 3-week cycle
  RP2D, flat dose: 60 mg
[9]; [15]
  AUC0-48: 5829 ± 1587 ng·h/mL
  Cmax: 553 ± 238 ng/mL
[9]; study KCP-330-002
  Mean half-life: ~ 6 h
[10]
  complete response rate: 13%
